Legend:
Assay type in all cases: functional
MDA-MB-468 = assay: Cytotoxicity against human MDA-MB-468 cells assessed as growth inhibition after 48 hrs by SRB assay
Outline: (§1)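 NCI 60-cell-line screen, five-dose stage: each cell line exposed for 48 h to five concentrations spanning five log steps; cellular protein measured by sulforhodamine B colorimetry. A time-zero cell control and plates without drug are used to derive GI50, TGI and LC50 from log-concentration dose-response curves.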

BT-549 = assay: Cytotoxicity against human BT549 cells assessed as growth inhibition after 48 hrs by SRB assay
Outline: (§2)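 NCI 60-cell-line five-dose screen at […]. Drug exposure was 48 h, followed by sulforhodamine B protein staining. GI50, TGI and LC50 were calculated against a time-zero control and untreated plates, with dose–response curves plotted from log10 concentration.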

PC-3 = assay: Cytotoxicity against human PC3 cells assessed as growth inhibition after 48 hrs by SRB assay; outline: as §1
[1] = (§3) Cytotoxicity against human UO31 cells assessed as growth inhibition after 48 hrs by SRB assay; conditions: UO-31, 48 h
Outline: (§4)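 NCI 60-cell-line screen, two stages. Five-dose testing at […]. Cellular protein measured by sulforhodamine B colorimetry after 48 h drug exposure. A time-zero control and drug-free plates are used to derive GI50, TGI and LC50 from dose-response curves plotted as log10 concentration per cell line.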

UO-31 = assay: as §3; outline: as §4
RXF 393 = assay: Cytotoxicity against human RXF393 cells assessed as growth inhibition after 48 hrs by SRB assay; outline: as §1
ACHN = assay: Cytotoxicity against human ACHN cells assessed as growth inhibition after 48 hrs by SRB assay; outline: as §2
A498 = assay: Cytotoxicity against human A498 cells assessed as growth inhibition after 48 hrs by SRB assay; outline: as §2
786-0 = assay: Cytotoxicity against human 786-0 cells assessed as growth inhibition after 48 hrs by SRB assay; outline: as §2
[2] = (§5) Cytotoxicity against human NCI-ADR-RES cells assessed as growth inhibition after 48 hrs by SRB assay; outline: as §1
NCI/ADR-RES = assay: as §5; outline: as §1
OVCAR-3 = assay: Cytotoxicity against human OVCAR3 cells assessed as growth inhibition after 48 hrs by SRB assay; outline: as §1
[3] = (§6) Cytotoxicity against human OVCAR4 cells assessed as growth inhibition after 48 hrs by SRB assay; conditions: OVCAR-4, 48 h; outline: as §1
OVCAR-4 = assay: as §6; outline: as §1
IGROV-1 = assay: Cytotoxicity against human IGROV1 cells assessed as growth inhibition after 48 hrs by SRB assay; outline: as §2
SK-MEL-2 = assay: Cytotoxicity against human SK-MEL-2 cells assessed as growth inhibition after 48 hrs by SRB assay; outline: as §1
MDA-MB-435 = assay: Cytotoxicity against human MDA-MB-435 cells assessed as growth inhibition after 48 hrs by SRB assay; outline: as §1
Malme-3M = assay: Cytotoxicity against human MALME-3M cells assessed as growth inhibition after 48 hrs by SRB assay; outline: as §2
LOX IMVI = assay: Cytotoxicity against human LOXIMVI cells assessed as growth inhibition after 48 hrs by SRB assay; outline: as §2
SF-539 = assay: Cytotoxicity against human SF539 cells assessed as growth inhibition after 48 hrs by SRB assay; outline: as §1
HT-29 = assay: Cytotoxicity against human HT-29 cells assessed as growth inhibition after 48 hrs by SRB assay; outline: as §2
HCT-15 = assay: Cytotoxicity against human HCT15 cells assessed as growth inhibition after 48 hrs by SRB assay; outline: as §2
NCI-H522 = assay: Cytotoxicity against human NCI-H522 cells assessed as growth inhibition after 48 hrs by SRB assay; outline: as §1
NCI-H460 = assay: Cytotoxicity against human NCI-H460 cells assessed as growth inhibition after 48 hrs by SRB assay; outline: as §1
NCI-H322M = assay: Cytotoxicity against human NCI-H322M cells assessed as growth inhibition after 48 hrs by SRB assay; outline: as §1
NCI-H23 = assay: Cytotoxicity against human NCI-H23 cells assessed as growth inhibition after 48 hrs by SRB assay; outline: as §1
SR = assay: Cytotoxicity against human SR cells assessed as growth inhibition after 48 hrs by SRB assay; outline: as §4
HL-60(TB) = assay: Cytotoxicity against human HL-60(TB) cells assessed as growth inhibition after 48 hrs by SRB assay
Outline: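 NCI 60-cell panel five-concentration stage (0.01, 0.1, 1, 10, 100) in HL-60(TB). Cellular protein was measured by sulforhodamine B colorimetry after 48 h of exposure. A time-zero cell control and untreated plates allowed calculation of GI50, TGI and LC50. These were read from log10 concentration dose-response curves.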

[4] = Cytotoxicity against human Hs578T cells assessed as cell growth at 10 uM after 48 hrs by SRB assay; conditions: Hs-578T, read-out: Activity
[5] = read-out: LC50 (the source's name)

CCSc1nc2ccc3c(c2[nH]1)C(=O)c1ccccc1C3=O
growth inhibition (GI) (MDA-MB-468): Dose-dependent effect | GI50 (MDA-MB-468; MDA-MB-468, 48 h): 2.01 µM | LC50 (MDA-MB-468; MDA-MB-468, 48 h): > 100 µM | TGI (MDA-MB-468; MDA-MB-468, 48 h): 59.6 µM | growth inhibition (GI) (BT-549): Dose-dependent effect | GI50 (BT-549; BT-549, 48 h): 9.34 µM | LC50 (concentration killing 50% of cells) (BT-549; BT-549, 48 h): > 100 µM | TGI (BT-549; BT-549, 48 h): > 100 µM | growth inhibition (GI) (PC-3): Dose-dependent effect | GI50 (PC-3; PC-3, 48 h): 65 µM | LC50 (PC-3; PC-3, 48 h): > 100 µM | TGI (PC-3; PC-3, 48 h): > 100 µM | GI50 [1]: 3.31 µM | LC50 [1]: > 100 µM | TGI [1]: > 100 µM | growth inhibition (GI) (UO-31): Dose-dependent effect | growth inhibition (GI) (RXF 393): Dose-dependent effect | GI50 (RXF 393; RXF 393, 48 h): 5.17 µM | TGI (RXF 393; RXF 393, 48 h): > 100 µM | CC50 (RXF 393; RXF 393, 48 h, read-out: LC50 (the source's name)): > 100 µM | GI50 (ACHN): 5.09 µM | TGI (ACHN): > 100 µM | growth inhibition (GI) (ACHN): Dose-dependent effect | CC50 (ACHN; [5]): > 100 µM | growth inhibition (GI) (A498): Dose-dependent effect | GI50 (A498; A498, 48 h): 4.7 µM | TGI (A498; A498, 48 h): > 100 µM | CC50 (A498; A498, 48 h, read-out: LC50 (the source's name)): > 100 µM | growth inhibition (GI) (786-0): Dose-dependent effect | GI50 (786-0; 786-0, 48 h): 46.7 µM | LC50 (concentration causing 50% net cell kill) (786-0; 786-0, 48 h): > 100 µM | TGI (786-0; 786-0, 48 h): > 100 µM | GI50 [2]: 8.04 µM | LC50 (concentration causing 50% net cell kill) [2]: > 100 µM | TGI [2]: > 100 µM | growth inhibition (GI) (NCI/ADR-RES): Dose-dependent effect | growth inhibition (GI) (OVCAR-3): Dose-dependent effect | GI50 (OVCAR-3; OVCAR-3, 48 h): 10.2 µM | LC50 (50% lethal concentration) (OVCAR-3; OVCAR-3, 48 h): > 100 µM | TGI (OVCAR-3; OVCAR-3, 48 h): > 100 µM | GI50 [3]: 3.17 µM | LC50 (concentration killing 50% of cells) [3]: > 100 µM | TGI [3]: > 100 µM | growth inhibition (GI) (OVCAR-4): Dose-dependent effect | growth inhibition (GI) (IGROV-1): Dose-dependent effect | GI50 (IGROV-1; IGROV-1, 48 h): 2.38 µM | LC50 (IGROV-1; IGROV-1, 48 h): > 100 µM | TGI (IGROV-1; IGROV-1, 48 h): > 100 µM | growth inhibition (GI) (SK-MEL-2): Dose-dependent effect | GI50 (SK-MEL-2; SK-MEL-2, 48 h): 5.1 µM | LC50 (50% lethal concentration) (SK-MEL-2; SK-MEL-2, 48 h): > 100 µM | TGI (SK-MEL-2; SK-MEL-2, 48 h): > 100 µM | growth inhibition (GI) (MDA-MB-435): Dose-dependent effect | GI50 (MDA-MB-435; MDA-MB-435, 48 h): 76.5 µM | LC50 (MDA-MB-435; MDA-MB-435, 48 h): > 100 µM | TGI (MDA-MB-435; MDA-MB-435, 48 h): > 100 µM | GI50 (Malme-3M): 3.58 µM | TGI (Malme-3M): 94 µM | growth inhibition (GI) (Malme-3M): Dose-dependent effect | CC50 (Malme-3M; [5]): > 100 µM | GI50 (LOX IMVI): 6 µM | LC50 (LOX IMVI): > 100 µM | TGI (LOX IMVI): > 100 µM | growth inhibition (GI) (LOX IMVI): Dose-dependent effect | growth inhibition (GI) (SF-539): Dose-dependent effect | GI50 (SF-539; SF-539, 48 h): 22.9 µM | TGI (SF-539; SF-539, 48 h): > 100 µM | CC50 (SF-539; SF-539, 48 h, read-out: LC50 (the source's name)): > 100 µM | growth inhibition (GI) (HT-29): Dose-dependent effect | GI50 (HT-29; HT-29, 48 h): 23.1 µM | TGI (HT-29; HT-29, 48 h): > 100 µM | CC50 (HT-29; HT-29, 48 h, read-out: LC50 (the source's name)): > 100 µM | growth inhibition (GI) (HCT-15): Dose-dependent effect | GI50 (HCT-15; HCT-15, 48 h): 3.52 µM | LC50 (concentration killing 50% of cells) (HCT-15; HCT-15, 48 h): > 100 µM | TGI (HCT-15; HCT-15, 48 h): > 100 µM | growth inhibition (GI) (NCI-H522): Dose-dependent effect | GI50 (NCI-H522; NCI-H522, 48 h): 4.07 µM | TGI (NCI-H522; NCI-H522, 48 h): > 100 µM | CC50 (NCI-H522; NCI-H522, 48 h, read-out: LC50 (the source's name)): > 100 µM | growth inhibition (GI) (NCI-H460): Dose-dependent effect | GI50 (NCI-H460; NCI-H460, 48 h): 5.49 µM | LC50 (NCI-H460; NCI-H460, 48 h): > 100 µM | TGI (NCI-H460; NCI-H460, 48 h): > 100 µM | GI50 (NCI-H322M): 3.24 µM | LC50 (concentration killing 50% of cells relative to time zero) (NCI-H322M): > 100 µM | TGI (NCI-H322M): > 100 µM | growth inhibition (GI) (NCI-H322M): Dose-dependent effect | growth inhibition (GI) (NCI-H23): Dose-dependent effect | GI50 (NCI-H23; NCI-H23, 48 h): 8.6 µM | LC50 (NCI-H23; NCI-H23, 48 h): > 100 µM | TGI (NCI-H23; NCI-H23, 48 h): > 100 µM | GI50 (SR): 2.36 µM | LC50 (50% lethal concentration) (SR): > 100 µM | TGI (SR): > 100 µM | growth inhibition (GI) (SR): Dose-dependent effect | growth inhibition (GI) (HL-60(TB)): Dose-dependent effect | GI50 (HL-60(TB); HL-60, 48 h): 5.26 µM | LC50 (HL-60(TB); HL-60, 48 h): > 100 µM | TGI (HL-60(TB); HL-60, 48 h): > 100 µM | growth at 10 µM [4]: 85.4%
